Tests used:
[1] = target: β-cardiac myosin isolated from human heart left ventricle (Homo sapiens, UniProt P12883); test: Actin-activated ATPase inhibition, human heart left ventricle myosin; type: biochemical
How it was run: (§1)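 Steady-state actin-activated ATPase measured by NADH-PK/LDH coupled assay at 25°C for 15 min. Buffer: 10 mM MOPS pH 7.0, 4 mM MgCl2, 2 mM β-mercaptoethanol, with 0.5 mM ATP, 25 μM F-actin, 1 mM PEP, 200 μM NADH and 2% PK/LDH. NADH decrease followed at 340 nm; activity taken from linear regression of absorbance over time. Inhibitor added at varied concentrations in DMSO (1% final).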

[2] = target: expressed human β-cardiac myosin (Homo sapiens, UniProt P12883); test: Actin-activated steady-state ATPase inhibition, expressed human β-cardiac myosin; type: biochemical
How it was run: as §1

[3] = system: skeletal myosin samples from m.vastus lateralis; test: Actin-activated ATPase inhibition, human m. vastus lateralis biopsy myosin; type: biochemical; settings: patient-derived biopsies; 56% fast isoforms
[4] = system: cardiovascular and respiratory functions of rats; test: Non-invasive measurement of cardiovascular and respiratory functions; type: in vivo; settings: rat
How it was run: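 Anaesthetised rats had the neck trimmed for a size-matched collar sensor of a non-invasive pulse oximeter. Recorded heart rate, pulse distention (local blood flow), breath rate and oxygen saturation after test compound or SBECD vehicle. Monitored 60-600 min; maximal signal deflection taken; 1-4 animals per dose.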

[5] = system: rat hindleg isometric force; test: Isometric force measurement of rat hindleg; type: in vivo
NM2A = NM2A (Homo sapiens, UniProt P35579); test: Actin-activated steady-state ATPase inhibition, NM2A; type: biochemical; settings: even at extremely high concentrations
How it was run: as §1

[6] = system: human adult lung (hLFa) fibroblast; test: CyQUANT LDH Cytotoxicity assay, lung fibroblasts; type: cell-based; settings: 20 μM and 50 μM, 48 and 120 hours
How it was run: (§2)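 LDH release (CyQUANT kit, per manufacturer) from human adult dermal and lung fibroblasts. Cells exposed to 20 or 50 μM test compound for 48 and 120 h.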

[7] = system: human adult dermal fibroblast (hDFa); test: CyQUANT LDH Cytotoxicity assay, dermal fibroblasts; type: cell-based; settings: 20 μM and 50 μM, 48 and 120 hours
How it was run: as §2

smooth muscle myosin-2 = smooth muscle myosin-2 (Gallus gallus, UniProt P10587); test: Actin-activated steady-state ATPase inhibition, smooth muscle myosin; type: biochemical, chicken; settings: even at extremely high concentrations
How it was run: as §1

[8] = system: spastic rats after pyramidal tract lesion; test: Spastic cerebral palsy rat model, open-field gait analysis; type: in vivo; settings: for ratio of left turns: Rat-A, 15% before
How it was run: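 Spasticity induced in rats by stereotaxic injection of 15 μl ethanol into the left pyramidal tract (ML −0.8, AP −10, DV 9.7 mm from dura). Rats filmed for 15 min in an 80×80 cm open field with transparent floor, with deep-learning 3D paw tracking. Gait parameters Z-scored and run through PCA. Falls and cramps normalised to distance. Oral 15 or 20 mg/kg; recorded before and 1-21 h after dosing.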

NM2C^F490L variant = NM2C^F490L variant (Homo sapiens, UniProt Q7Z406, F490L); test: Actin-activated steady-state ATPase inhibition, NM2C F490L variant; type: biochemical; settings: expressed variant
How it was run: as §1

NM2B = NM2B (Homo sapiens, UniProt P35580); test: Actin-activated steady-state ATPase inhibition, NM2B; type: biochemical; settings: even at extremely high concentrations
How it was run: as §1

Caco-2 = Caco-2 permeability assay; type: in vitro ADME; settings: faster transfer in the absorptive direction over the excretive direction
How it was run: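 Outsourced Caco-2 permeability, measured apical-to-basolateral and basolateral-to-apical, in the presence of two transporter inhibitors. Mean ± SD, n = 2.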

[9] = system: spastic rats after pyramidal tract lesion; test: Spastic cerebral palsy rat model, cylinder assay; type: in vivo; settings: Rat-B and C, three and five hours after oral 20 mg/kg treatment
TA100 = test: Ames MPF reverse mutagenicity assay, TA100; type: cell-based, S.typhimurium; settings: absence and presence of rat liver S9 fraction
How it was run: (§3)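 Ames MPF reverse mutagenicity run per kit instructions on Salmonella TA98 and TA100. Each strain tested without and with phenobarbital/β-naphthoflavone-induced rat liver S9 fraction.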

TA98 = test: Ames MPF reverse mutagenicity assay, TA98; type: cell-based, S.typhimurium; settings: absence and presence of rat liver S9 fraction
How it was run: as §3

[10] = target: slow skeletal/β-cardiac myosin isolated from left ventricle of porcine heart (Sus scrofa, UniProt P79293); test: Actin-activated steady-state ATPase inhibition, porcine cardiac myosin; type: biochemical; settings: even at extremely high concentrations
[11] = target: fast skeletal myosin-2 isoforms isolated from rabbit psoas muscle (Oryctolagus cuniculus, UniProt Q28641); test: Actin-activated steady-state ATPase inhibition, rabbit psoas skeletal myosin; type: biochemical
How it was run: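 Rabbit psoas S1 made by α-chymotrypsin digestion (0.25 mg/ml, 10 min, 25°C), stopped with 3 mM PMSF, then purified on MonoS. Assayed by NADH-PK/LDH coupled ATPase at 25°C for 15 min: 0.5 mM ATP, 25 μM F-actin, 10 mM MOPS pH 7.0, 4 mM MgCl2. Rate read at 340 nm by linear regression; inhibitor at varied concentrations, 1% DMSO.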

[12] = system: skeletal myosin samples from m.soleus; test: Actin-activated ATPase inhibition, human m. soleus biopsy myosin; type: biochemical; settings: patient-derived biopsy; 28% fast isoforms
[13] = system: 186 different human G-protein-coupled-receptors (GPCRs); test: gpcrMAX panel; type: cell-based; settings: 5 μM; 186 GPCRs
How it was run: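 gpcrMAX service panel of 186 human GPCRs from 60 families, read in both agonist and inhibition modes; test compound at 5 μM. Mean ± SEM, n = 2.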

[14] = target: human non-muscle myosin-2C (NM2C) (Homo sapiens, UniProt Q7Z406); test: Actin-activated steady-state ATPase inhibition, NM2C wild type; type: biochemical; settings: wild-type form
How it was run: as §1

hERG potassium channel = hERG potassium channel (Homo sapiens, UniProt Q12809); test: Predictor hERG Fluorescence Polarization Assay; type: binding; settings: up to 5 μM
How it was run: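 Outsourced hERG fluorescence-polarisation binding assay, test compound up to 5 μM. Mean ± SEM, n = 2.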

[15] = Concentration measurement from tissue samples; type: in vivo; settings: rat
How it was run: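 Male Wistar rats (200-250 g) dosed i.p. or orally, over-anaesthetised; tissues collected and frozen at −80°C. Extracts chloroform-dried, taken up in 50/50 water-acetonitrile, sonicated, centrifuged, then ultracentrifuged (60,000 rpm, 10°C, 60 min). HPLC-MS on RP-18 column, isocratic 50% H2O (0.1% TFA)/50% ACN (0.09% TFA), 0.5 ml/min. Quantified from 400 nm peak area against a calibration curve.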

484 kinases = test: SelectScreen Kinase Profiling panel; type: biochemical, human; settings: 5 μM
How it was run: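 Outsourced SelectScreen panel of wild-type and common mutant human kinases; test compound at 5 μM. Mean ± SEM, n = 2.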

[16] = system: 23 human hormone nuclear receptors (HNR); test: SelectScreen Nuclear Receptor Profiling; type: binding; settings: 5 μM; 23 receptors
How it was run: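 Outsourced SelectScreen binding profile on 23 human hormone nuclear receptors; test compound at 5 μM. Mean ± SEM, n = 2.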

Sequence of expressed human β-cardiac myosin (P12883 85-778 limits assumed): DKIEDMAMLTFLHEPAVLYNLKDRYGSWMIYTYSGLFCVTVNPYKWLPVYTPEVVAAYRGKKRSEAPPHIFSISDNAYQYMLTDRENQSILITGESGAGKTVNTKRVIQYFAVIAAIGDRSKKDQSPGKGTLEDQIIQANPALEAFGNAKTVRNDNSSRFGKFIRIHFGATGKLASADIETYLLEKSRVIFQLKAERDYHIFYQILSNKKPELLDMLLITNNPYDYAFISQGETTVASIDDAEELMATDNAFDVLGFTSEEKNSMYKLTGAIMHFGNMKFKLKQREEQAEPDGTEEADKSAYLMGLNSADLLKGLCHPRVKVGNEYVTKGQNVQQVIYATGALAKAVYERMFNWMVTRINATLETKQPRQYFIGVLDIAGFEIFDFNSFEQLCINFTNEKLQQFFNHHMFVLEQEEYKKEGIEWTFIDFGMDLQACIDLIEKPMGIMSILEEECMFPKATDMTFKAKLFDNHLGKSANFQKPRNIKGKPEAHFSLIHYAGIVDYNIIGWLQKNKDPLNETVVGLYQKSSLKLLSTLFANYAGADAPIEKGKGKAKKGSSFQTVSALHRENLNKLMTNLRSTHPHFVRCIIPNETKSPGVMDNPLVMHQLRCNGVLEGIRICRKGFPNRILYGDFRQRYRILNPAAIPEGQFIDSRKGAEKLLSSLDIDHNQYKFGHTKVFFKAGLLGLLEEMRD
Sequence of expressed human β-cardiac myosin (P08590 whole entry partner): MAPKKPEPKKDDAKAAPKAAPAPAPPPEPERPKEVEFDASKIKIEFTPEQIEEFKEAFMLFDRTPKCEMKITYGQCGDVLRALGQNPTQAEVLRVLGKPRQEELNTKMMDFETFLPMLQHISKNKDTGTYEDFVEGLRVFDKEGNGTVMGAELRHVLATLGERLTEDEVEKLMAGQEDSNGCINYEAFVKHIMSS
Sequence of β-cardiac myosin isolated from human heart left ventricle (P12883 85-778 limits assumed): as the sequence (P12883 85-778 limits assumed) above
Sequence of β-cardiac myosin isolated from human heart left ventricle (P08590 whole entry partner): as the sequence (P08590 whole entry partner) above
Sequence of human non-muscle myosin-2C (NM2C) (Q7Z406 1-799): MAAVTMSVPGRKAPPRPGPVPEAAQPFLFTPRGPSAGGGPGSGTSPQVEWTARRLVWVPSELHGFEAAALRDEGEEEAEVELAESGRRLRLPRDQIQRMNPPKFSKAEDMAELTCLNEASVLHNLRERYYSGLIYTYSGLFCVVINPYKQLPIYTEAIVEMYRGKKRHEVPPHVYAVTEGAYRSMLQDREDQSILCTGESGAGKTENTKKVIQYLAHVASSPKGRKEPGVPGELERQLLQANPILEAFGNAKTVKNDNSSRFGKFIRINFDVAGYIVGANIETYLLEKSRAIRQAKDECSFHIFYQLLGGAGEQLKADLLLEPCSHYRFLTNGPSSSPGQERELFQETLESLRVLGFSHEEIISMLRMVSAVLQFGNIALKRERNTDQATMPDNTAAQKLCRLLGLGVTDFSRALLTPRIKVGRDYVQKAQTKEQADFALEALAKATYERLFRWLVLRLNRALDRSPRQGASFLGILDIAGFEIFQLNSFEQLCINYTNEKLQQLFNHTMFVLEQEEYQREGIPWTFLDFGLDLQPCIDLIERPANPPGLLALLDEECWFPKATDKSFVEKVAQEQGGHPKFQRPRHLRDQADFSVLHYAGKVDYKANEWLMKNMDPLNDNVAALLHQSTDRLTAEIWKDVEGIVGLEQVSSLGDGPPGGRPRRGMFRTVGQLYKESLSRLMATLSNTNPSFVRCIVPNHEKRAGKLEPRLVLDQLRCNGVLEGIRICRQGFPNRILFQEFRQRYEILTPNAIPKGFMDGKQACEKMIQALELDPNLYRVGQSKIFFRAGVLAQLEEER
Sequence of slow skeletal/β-cardiac myosin isolated from left ventricle of porcine heart (P79293 85-778 limits assumed): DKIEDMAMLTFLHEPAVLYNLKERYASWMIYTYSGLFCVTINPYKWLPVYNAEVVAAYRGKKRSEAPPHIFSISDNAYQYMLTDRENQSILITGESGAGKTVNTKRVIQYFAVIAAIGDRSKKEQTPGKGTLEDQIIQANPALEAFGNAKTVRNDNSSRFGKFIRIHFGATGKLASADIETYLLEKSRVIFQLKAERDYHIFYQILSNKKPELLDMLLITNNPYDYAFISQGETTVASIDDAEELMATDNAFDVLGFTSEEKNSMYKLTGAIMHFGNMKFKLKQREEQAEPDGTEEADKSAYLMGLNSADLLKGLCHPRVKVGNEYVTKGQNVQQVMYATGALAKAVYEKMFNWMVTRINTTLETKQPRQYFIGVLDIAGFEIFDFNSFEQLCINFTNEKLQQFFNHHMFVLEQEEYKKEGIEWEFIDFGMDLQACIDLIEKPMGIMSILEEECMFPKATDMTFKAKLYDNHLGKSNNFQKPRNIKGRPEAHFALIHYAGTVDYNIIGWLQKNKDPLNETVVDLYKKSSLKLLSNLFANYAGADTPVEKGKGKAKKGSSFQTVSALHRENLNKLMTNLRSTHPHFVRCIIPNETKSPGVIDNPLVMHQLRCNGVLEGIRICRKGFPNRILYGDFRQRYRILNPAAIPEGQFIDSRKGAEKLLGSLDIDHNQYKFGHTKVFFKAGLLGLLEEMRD
Sequence of hERG potassium channel (Q12809 whole entry): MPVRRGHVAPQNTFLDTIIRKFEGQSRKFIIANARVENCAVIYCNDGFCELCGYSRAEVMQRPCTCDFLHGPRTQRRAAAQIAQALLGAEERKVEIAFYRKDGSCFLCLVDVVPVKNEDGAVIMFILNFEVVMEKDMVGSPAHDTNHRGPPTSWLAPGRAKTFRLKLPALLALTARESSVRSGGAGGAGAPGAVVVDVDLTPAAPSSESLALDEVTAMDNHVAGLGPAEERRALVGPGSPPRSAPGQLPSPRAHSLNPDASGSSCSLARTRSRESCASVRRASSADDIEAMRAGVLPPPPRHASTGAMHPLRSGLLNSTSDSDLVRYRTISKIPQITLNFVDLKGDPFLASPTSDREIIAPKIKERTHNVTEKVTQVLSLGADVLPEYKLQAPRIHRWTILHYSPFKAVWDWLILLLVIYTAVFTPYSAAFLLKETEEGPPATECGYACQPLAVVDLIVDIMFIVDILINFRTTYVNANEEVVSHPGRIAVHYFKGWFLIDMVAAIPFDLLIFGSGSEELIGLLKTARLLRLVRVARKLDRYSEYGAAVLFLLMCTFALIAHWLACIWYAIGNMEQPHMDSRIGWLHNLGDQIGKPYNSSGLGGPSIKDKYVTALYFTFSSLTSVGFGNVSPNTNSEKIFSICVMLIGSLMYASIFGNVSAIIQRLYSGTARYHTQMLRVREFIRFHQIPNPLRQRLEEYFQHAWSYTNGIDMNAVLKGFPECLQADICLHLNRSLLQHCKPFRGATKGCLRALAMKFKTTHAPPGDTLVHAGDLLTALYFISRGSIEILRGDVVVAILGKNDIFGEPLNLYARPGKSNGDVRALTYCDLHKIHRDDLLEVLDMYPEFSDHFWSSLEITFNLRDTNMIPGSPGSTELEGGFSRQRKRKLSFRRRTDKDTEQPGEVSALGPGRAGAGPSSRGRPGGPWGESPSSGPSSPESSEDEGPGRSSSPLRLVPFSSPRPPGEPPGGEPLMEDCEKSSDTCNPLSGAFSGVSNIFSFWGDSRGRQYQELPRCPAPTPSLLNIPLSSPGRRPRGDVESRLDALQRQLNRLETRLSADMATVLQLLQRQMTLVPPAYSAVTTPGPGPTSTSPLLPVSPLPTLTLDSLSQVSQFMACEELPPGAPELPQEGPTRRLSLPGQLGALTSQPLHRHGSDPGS
Sequence of smooth muscle myosin-2 (P10587 84-789 limits assumed): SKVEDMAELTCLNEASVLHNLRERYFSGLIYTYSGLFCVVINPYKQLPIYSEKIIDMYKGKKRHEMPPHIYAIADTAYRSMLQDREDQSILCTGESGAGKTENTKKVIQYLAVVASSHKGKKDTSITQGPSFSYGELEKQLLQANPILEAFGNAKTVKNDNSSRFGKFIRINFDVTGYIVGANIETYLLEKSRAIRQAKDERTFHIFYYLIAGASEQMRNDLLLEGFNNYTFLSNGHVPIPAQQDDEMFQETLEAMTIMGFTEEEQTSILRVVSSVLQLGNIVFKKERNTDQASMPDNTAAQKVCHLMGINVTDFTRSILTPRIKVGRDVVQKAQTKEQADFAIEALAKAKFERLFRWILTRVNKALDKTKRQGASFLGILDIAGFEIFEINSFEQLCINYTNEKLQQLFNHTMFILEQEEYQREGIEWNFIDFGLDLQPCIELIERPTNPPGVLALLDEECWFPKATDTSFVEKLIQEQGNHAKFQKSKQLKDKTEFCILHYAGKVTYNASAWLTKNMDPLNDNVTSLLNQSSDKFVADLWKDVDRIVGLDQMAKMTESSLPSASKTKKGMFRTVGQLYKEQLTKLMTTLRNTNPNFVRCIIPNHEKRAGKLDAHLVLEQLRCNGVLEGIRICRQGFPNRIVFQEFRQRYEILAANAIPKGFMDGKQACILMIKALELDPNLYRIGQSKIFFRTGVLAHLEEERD
Sequence of smooth muscle myosin-2 (P02607 whole entry partner): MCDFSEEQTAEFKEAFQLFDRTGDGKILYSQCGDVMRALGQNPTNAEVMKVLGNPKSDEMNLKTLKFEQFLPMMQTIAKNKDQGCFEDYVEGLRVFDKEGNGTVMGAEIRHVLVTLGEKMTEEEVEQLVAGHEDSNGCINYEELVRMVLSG
Sequence of NM2C^F490L variant (Q7Z406 1-799 F490L): as the sequence (Q7Z406 1-799) above, with F490L counted along it

Cc1ccc2c(c1)C(=O)C1(O)CCN(c3ccccc3)C1=N2 (stereo not drawn) [blebbistatin, reference compound]
ATPase activity reduction of human cardiac myosin sample ([1]; human heart left ventricle): more than 90%
ATPase activity inhibition of expressed human β-cardiac myosin [2]: completely blocked
ATPase inhibition of m.vastus lateralis myosin sample [3]: more than 90%

Cc1ccc2c(c1)C(=O)[C@]1(O)CCN(c3ccc(N)cc3)C1=N2 [AmBleb, para-aminoblebbistatin, reference compound]
time to death due to heart failure ([4]; 16 mg/kg): ≤ 15 min

Cc1cc2c(s1)N=C1N(c3ccc(N4CCOCC4)cc3)CC[C@@]1(O)C2=O [MPH-220]
isometric force decrease τi.p. ([5]; 18 mg/kg, intraperitoneal injection in 200 μl DMSO, anesthetized rats): 34 min
leg phase before force decrease, corresponding to absorption ([5]; 18 mg/kg, oral in 30% SBECD): 17 min
isometric force decrease τp.o. ([5]; 18 mg/kg, orally through gavage tube in 30% SBECD, anesthetized rats): 53 min
persistence of decreased force ([5]; rat hindleg, oral treatment): more than 10 hours
ATPase activity inhibition of NM2A (NM2A): did not inhibit
cytotoxicity (LDH) [6]: not toxic
cytotoxicity (LDH) [7]: not toxic
ATPase activity inhibition of smooth muscle myosin-2 (smooth muscle myosin-2): did not inhibit
ratio of left turns ([8]; 40 minutes after 15 mg/kg treatment): 38%
ratio of left turns ([8]; three hours after 15 mg/kg treatment): 51%
relative frequency of random falling and spontaneous cramping ([8]; Rat-C, 20 mg/kg, open field test): decreased drastically
persistence of enhanced gait functions ([8]; Rat-D, 20 mg/kg): persistent for five hours
PC1 scores (major gait component) ([8]; global PCA, 20 mg/kg oral): significantly decreased
time of maximal effect on PC1 scores ([8]; global PCA, 20 mg/kg oral): 3 h
ATPase sensitivity of NM2C F490L variant (NM2C^F490L variant): became sensitive
ATPase activity inhibition of NM2B (NM2B): did not inhibit
Caco-2 permeability (Caco-2): highly permeable
ATPase inhibition of human heart left ventricle β-cardiac myosin (in words) [1]: unaffected
effect on cardiovascular and respiratory functions ([4]; 18 mg/kg): neither 13 mg/kg MPH-188 (H) nor 18 mg/kg MPH-220 (I) had any significant effect
cardiac and respiratory functions versus excipient control ([4]; 10-hour experiments under anesthesia): neither cardiac nor respiratory functions differed significantly
maximum decrease in heart rate and blood flow parameters ([4]; 10-hour-long anesthesia): ≤ 25%
cardiac function ([4]; concentration range effective in force relaxation): not perturbed
standing up in the cylinder, wall touches with both forepaws [9]: same number of events as their healthy littermates
mutagenicity, base-pair substitution (TA100) (TA100): Lack of mutagenicity
mutagenicity, frameshift (TA98) (TA98): Lack of mutagenicity
ATPase activity inhibition of cardiac myosin [10]: did not inhibit
ATPase inhibition of fast skeletal myosin (selectivity, in words) [11]: selective inhibition
ATPase inhibition of m.soleus myosin sample [12]: 29%
GPCR inhibition or activation [13]: ≤ 30%
ATPase activity inhibition of NM2C [14]: not inhibited
hERG potassium channel inhibition (hERG potassium channel): did not observe inhibition
ATPase activity inhibition of expressed human β-cardiac myosin [2]: essentially unaffected
concentration in the diaphragm [15]: much lower compared to other striated muscle samples
concentration in the liver [15]: only temporarily elevated
concentration in target muscles relative to the inhibitory constant [IC50] ([15]; after 3 hours): 10 fold
elimination from blood and other tissues ([15]; after 3 hours): completely eliminated
concentration in cardiac tissue ([15]; high doses (up to 130 mg/kg)): 3000 to 7000 nM
accumulation in skeletal muscle samples over other tissues ([15]; versus brain, heart, kidney and blood): few-fold accumulation
kinase inhibition (484 kinases): ≤ 20%
ATPase inhibition of m.vastus lateralis myosin sample [3]: 70%
effect on hormone nuclear receptors [16]: remained unaffected
